PubChem BioAssay AID602223 (Southern Research Specialized Biocontainment Screening …, 2012)
Records with an inconclusive call do not appear. Calls of active or inactive are those of the source.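 The calls were made as follows: active = inhibition of 30% or more at any tested concentration; inactive = the rest, inconclusive results apart.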

What follows are compounds tested against M1-family alanyl aminopeptidase (Plasmodium falciparum 3D7) (assay: malaria M1 alanyl aminopeptidase inhibitors – biochemical, QFRET, H-Leu-NHMec substrate, set 2, selectivity assay for PfM17LAP inhibitor project, dose response (AID 602223)). Conditions: recombinant PfM1AAP, H-Leu-NHMec fluorogenic cleavage.
Summary of the method: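 Schedule: 90 min enzyme reaction at room temperature | System: Purified recombinant P. falciparum M1 aminopeptidase | Input: Enzyme at 5 µg/mL final | Replication: Each compound tested in triplicate | Medium: Tris buffer, pH 7.5, containing CoCl2 | Signal: Fluorescence of liberated NHMec, excitation 370 nm, emission 460 nm | Reagent: 0.1 mM fluorogenic substrate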

SMILES | IC50 [µM]
COc1ccc(CC(=O)NO)cc1 | 4.58
CCCCOc1ccc(CC(=O)NO)cc1 | 14
O=C(Cc1ccc(OCc2ccccc2)cc1)NO | 2.89
CC(C)COc1ccc(CC(=O)NO)cc1 | 23.2
COc1ccc(CCCC(=O)NO)cc1 | 95.8
O=C(Cc1ccc(Oc2ccccc2)cc1)NO | 5.45
CCCCCCCCCC(=O)NO | 13.3
CCCCc1ccc(CC(=O)NO)cc1 | 2.57

Now from value to compound:

IC50 [µM] | SMILES
7 | CCOc1ccc(CC(=O)NO)cc1
99.1 | CCCCOc1ccc(C(=O)NO)cc1
1.41 | O=C(Cc1ccc2c(c1)CCCC2)NO
5.77 | Cc1ccc(CC(=O)NO)cc1

Same assay, conditions: recombinant PfM1AAP, H-Leu-NHMec fluorogenic cleavage; at 100 µM (top of the series)

SMILES | inhibition
CN(O)C(=O)Cc1ccc(OCc2ccccc2)cc1 | inactive
COC(=O)Cc1ccc(OCCN(C)C)cc1 | inactive
CCCCOc1ccc(CNc2c(N(C)O)c(=O)c2=O)cc1 | inactive
CCCCOc1ccc(CC(=O)N(C)O)cc1 | inactive
CC(C)(C(=O)NO)c1ccccc1 | inactive

The next lines start with the values.

inhibition | SMILES
inactive | CCCOc1ccc(CC(=O)OC)cc1
inactive | CCCCOc1ccc(CNc2c(N(O)Cc3ccccc3)c(=O)c2=O)cc1
inactive | CCCCOc1ccc(CC(=O)O)cc1
